Source: article PMC3667555 (Bioconjugate chemistry, 2013)

Test system: U87MG human glioma xenografts
Assay: Biodistribution in athymic nude mice bearing U87MG glioma xenografts
Format: in vivo
Details: 1 h p.i.
Summary of the method: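 Female athymic nu/nu mice (4–5 weeks at purchase) received 5 × 10^6 U87MG cells in the shoulder flank and were used 4 weeks later (tumor 0.1–0.5 g, mice 20–25 g). Each got ~0.1 MBq HPLC-purified 99mTc radiotracer in saline by tail vein. Killed by pentobarbital overdose at 60 min p.i.; blood by heart puncture; organs washed, weighed, γ-counted; %ID/g; n = 4–6.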

[1] = tail-vein injection, without RGD2

Substance “[^99mTc(HYNIC-3P-RGD2)(tricine)(TPPTS)] [Compound 5]” has a Tumor/Blood of 15.36 ± 1.01, a Tumor/Liver of 2.55 ± 0.36 and a Tumor/Lung of 1.71 ± 0.05. The Tumor/Muscle was 6.58 ± 1.58, the Blood uptake (tail-vein injection) was 0.47 ± 0.06 %ID/g and the Brain uptake (tail-vein injection) was 0.17 ± 0.03 %ID/g. The Eyes uptake (tail-vein injection) was 1.40 ± 0.13 %ID/g, the Heart uptake (tail-vein injection) was 1.67 ± 0.15 %ID/g and the Kidneys uptake (tail-vein injection) was 12.28 ± 1.09 %ID/g. The Liver uptake (tail-vein injection) was 2.92 ± 0.77 %ID/g, the Lungs uptake (tail-vein injection) was 4.25 ± 0.63 %ID/g and the Muscle uptake (tail-vein injection) was 1.12 ± 0.15 %ID/g. It also gave a Spleen uptake (tail-vein injection) of 3.11 ± 0.18 %ID/g, an Intestine uptake [1] of 9.45 ± 1.31 %ID/g and a Tumor uptake [1] of 7.24 ± 0.95 %ID/g.
